These results are taken from article PMC9366314 (Acta Pharmaceutica Sinica. B, 2022).

Some results are limits rather than exact numbers.

Common to all, as to assay type: cell-based
Test [1] has as its system Gαq/11. The experiment in a line: IP1 accumulation assay. The note with it: CHO-M1 cells, mean ± SEM (n = 3).
Test [2] concerns MP41 cells (GNA11 Q209L mutation). The experiment in a line: Cell proliferation inhibition assay. The note with it: MP41, 72 h, read-out: Antiproliferation (IC50, μmol/L) MP41. In short, it runs like this: (§1)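 Uveal melanoma cells were grown in RPMI-1640 with 10% FBS at 37 °C, 5% CO2. They were resuspended at 3 × 10^3 cells/mL, seeded and left overnight. Cells were exposed to a concentration series of test compound for 72 h. CCK-8 was added for 2–4 h and absorbance read at 450 nm. IC50 values were fitted from the curves and reported as mean ± SEM, n = 3.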

The test system of test [3] is 92.1 cells (GNAQ Q209L mutation). As to the kind of experiment: Cell proliferation inhibition assay. As to conditions: 72 h, read-out: Antiproliferation (IC50, μmol/L) 92.1. In short, it runs like this: as §1

Regarding `CC(C)C[C@H](N)CN1CCn2cc(-c3ccccc3)nc2[C@@H]1CC1CCCCC1` [GQ237], the “IP1 inhibition at 10 μmol/L” value in test [1] turned out to be 43.0 ± 3.3%. Besides, the IC50 in test [2] was 4 ± 1.3 µmol/L; in test [3], 5.8 ± 0.1 µmol/L.
For `CC(C)[C@H](N)CN1CCn2cc(-c3ccccc3)nc2[C@@H]1CC1CCCCC1` [GQ238], in that order: 34.4 ± 1.7%, 6.2 ± 0.7 µmol/L and 7.3 ± 0.7 µmol/L.
For `C[C@H](N)CN1CCn2cc(-c3ccccc3)nc2[C@@H]1CC1CCCCC1` [GQ239], in test [1], the “IP1 inhibition at 10 μmol/L” value is reported as 50.2 ± 5.2%. For the same compound, the IC50 is 6 ± 0.6 µmol/L in test [2] and 11.6 ± 0.6 µmol/L in test [3].
In the same order, the values of `NCCN1CCn2cc(-c3ccccc3)nc2[C@@H]1CC1CCCCC1` [GQ240] are 22.5 ± 4.2%, 7.4 ± 0.3 µmol/L and 9.6 ± 0.6 µmol/L.
In the same order, the values of `CC[C@H](N)CN1CCn2cc(-c3ccccc3)nc2[C@@H]1CC1CCCCC1` [GQ241] are 31.3 ± 9.0%, 5.9 ± 0.5 µmol/L and 6.6 ± 0.2 µmol/L.
For `CCC[C@H](N)CN1CCn2cc(-c3ccccc3)nc2[C@@H]1CC1CCCCC1` [GQ242], in that order: 41.0 ± 6.0%, 5 ± 0.1 µmol/L and 4.7 ± 0.4 µmol/L.
For `CC(C)(C)[C@H](N)CN1CCn2cc(-c3ccccc3)nc2[C@@H]1CC1CCCCC1` [GQ243], the “IP1 inhibition at 10 μmol/L” value in test [1] is listed as 41.6 ± 5.8%. Moreover, the IC50 in test [2] was found to be 5.7 ± 0.7 µmol/L; in test [3] it was 9.6 ± 0.7 µmol/L.
Turning to `N[C@@H](CC1CCCCC1)CN1CCn2cc(-c3ccccc3)nc2[C@@H]1CC1CCCCC1` [GQ244], the “IP1 inhibition at 10 μmol/L” value in test [1] is 45.8 ± 10.5%. For the same compound, the IC50 in test [2] stood at 5.6 ± 0.3 µmol/L; in test [3], 9 ± 1.3 µmol/L.
In the same order, the values of `N[C@H](CN1CCn2cc(-c3ccccc3)nc2[C@@H]1CC1CCCCC1)C1CCCCC1` [GQ245] are 46.8 ± 8.6%, 5 ± 0.3 µmol/L and 5.7 ± 0.1 µmol/L.
Take `N[C@H](CS)CN1CCn2cc(-c3ccccc3)nc2[C@@H]1CC1CCCCC1` [GQ246]: the “IP1 inhibition at 10 μmol/L” value in test [1] is given as 40.4 ± 7.0%. Moreover, the values for the IC50 in test [2] and in test [3] were 14.9 ± 0.8 µmol/L and 15.8 ± 1 µmol/L, respectively.
For `CSCC[C@H](N)CN1CCn2cc(-c3ccccc3)nc2[C@@H]1CC1CCCCC1` [GQ247], in that order: 44.5 ± 3.4%, 5.6 ± 0.2 µmol/L and 6 ± 0.3 µmol/L.
For `N[C@H](CO)CN1CCn2cc(-c3ccccc3)nc2[C@@H]1CC1CCCCC1` [GQ248], in that order: 49.7 ± 9.5%, 7.9 ± 0.7 µmol/L and 10.9 ± 0.5 µmol/L.
For `C[C@H](O)[C@H](N)CN1CCn2cc(-c3ccccc3)nc2[C@@H]1CC1CCCCC1` [GQ249], in that order: 44.1 ± 3.0%, 5.8 ± 0.6 µmol/L and 11.4 ± 0.3 µmol/L.
With `N[C@@H](CCO)CN1CCn2cc(-c3ccccc3)nc2[C@@H]1CC1CCCCC1` [GQ250], the “IP1 inhibition at 10 μmol/L” value in test [1] is 41.8 ± 2.7%. In addition, the IC50 turned out to be 6.9 ± 1 µmol/L in test [2] and 10.4 ± 0.2 µmol/L in test [3].
Take `N[C@@H](CCCO)CN1CCn2cc(-c3ccccc3)nc2[C@@H]1CC1CCCCC1` [GQ251]: the “IP1 inhibition at 10 μmol/L” value in test [1] was determined as 51.2 ± 4.9%. The results for the IC50 in test [2] and in test [3] were 7.4 ± 0.8 µmol/L and 12.6 ± 0.7 µmol/L, respectively.
In the case of `NCC[C@H](N)CN1CCn2cc(-c3ccccc3)nc2[C@@H]1CC1CCCCC1` [GQ252], the “IP1 inhibition at 10 μmol/L” value in test [1] came out at 35.9 ± 7.3%. Further, the IC50 in test [2] was 5.2 ± 0.7 µmol/L; in test [3], 3.5 ± 0.3 µmol/L.
In the same order, the values of `NCCC[C@H](N)CN1CCn2cc(-c3ccccc3)nc2[C@@H]1CC1CCCCC1` [GQ253] are 32.4 ± 1.0%, 9.2 ± 0.6 µmol/L and 9.7 ± 0.4 µmol/L.
In the same order, the values of `NCCCC[C@H](N)CN1CCn2cc(-c3ccccc3)nc2[C@@H]1CC1CCCCC1` [GQ254] are 44.2 ± 0.3%, 8 ± 0.6 µmol/L and 11.2 ± 0.7 µmol/L.
Regarding `N=C(N)NCCC[C@H](N)CN1CCn2cc(-c3ccccc3)nc2[C@@H]1CC1CCCCC1` [GQ255], the “IP1 inhibition at 10 μmol/L” value in test [1] is on record as 27.7 ± 6.7%. For the same compound, the IC50 in test [2] and in test [3] was greater than 40 µmol/L throughout.
In the case of `N[C@@H](Cc1ccc(O)cc1)CN1CCn2cc(-c3ccccc3)nc2[C@@H]1CC1CCCCC1` [GQ256], in test [1], the “IP1 inhibition at 10 μmol/L” value is listed as 47.6 ± 5.0%. In addition, the IC50 in test [2] stood at 9 ± 1.2 µmol/L; in test [3] it was 8.7 ± 0.7 µmol/L.
In the same order, the values of `N[C@@H](Cc1c[nH]c2ccccc12)CN1CCn2cc(-c3ccccc3)nc2[C@@H]1CC1CCCCC1` [GQ257] are 33.2 ± 1.3%, 6 ± 0.3 µmol/L and 9.6 ± 0.5 µmol/L.
For `N[C@@H](Cc1ccccc1)CN1CCn2cc(-c3ccccc3)nc2[C@@H]1CC1CCCCC1` [GQ258], in that order: 48.3 ± 6.5%, 7.9 ± 1.5 µmol/L and 11.6 ± 1.4 µmol/L.
For `N[C@@H](Cc1c[nH]cn1)CN1CCn2cc(-c3ccccc3)nc2[C@@H]1CC1CCCCC1` [GQ259], the “IP1 inhibition at 10 μmol/L” value in test [1] stood at 36.3 ± 0.9%. Further, the values for the IC50 in test [2] and in test [3] were 5.8 ± 0.6 µmol/L and 10.7 ± 0.8 µmol/L, respectively.
`c1ccc(-c2cn3c(n2)[C@H](CC2CCCCC2)N(C[C@@H]2CCCN2)CC3)cc1` [GQ260]: the “IP1 inhibition at 10 μmol/L” value in test [1] is recorded as 53.4 ± 7.0%. Moreover, the IC50 in test [2] came out at 6.7 ± 0.6 µmol/L; in test [3] it was 11.6 ± 1.2 µmol/L.
For `c1ccc(-c2cn3c(n2)[C@H](CC2CCCCC2)N(C[C@@H]2CCCCN2)CC3)cc1` [GQ261], in that order: 27.0 ± 5.1%, 6.2 ± 0.8 µmol/L and 11 ± 0.5 µmol/L.
For `CC(C)[C@H]1c2nc(-c3ccccc3)cn2CCN1C[C@@H]1CCCN1C` [GQ264], in that order: 5.9 ± 1.1%, greater than 40 µmol/L and greater than 40 µmol/L.
For `CC(C)[C@@H]1c2nc(-c3ccccc3)cn2CCN1C[C@@H]1CCCN1C` [GQ265], in that order: 13.5 ± 0.5%, greater than 40 µmol/L and greater than 40 µmol/L.
As for `CC(C)C[C@@H]1c2nc(-c3ccccc3)cn2CCN1C[C@@H]1CCCN1C` [GQ266], the “IP1 inhibition at 10 μmol/L” value in test [1] was found to be 17.5 ± 1.1%. For the same compound, the IC50 in test [2] and in test [3] was greater than 40 µmol/L throughout.
As for `CN1CCC[C@H]1CN1CCn2cc(-c3ccccc3)nc2[C@@H]1C1CCCCC1` [GQ267], the “IP1 inhibition at 10 μmol/L” value in test [1] amounted to 8.9 ± 0.8%. Besides, the IC50 in test [2] and in test [3] was greater than 40 µmol/L throughout.
